# Experimental data reported in ChEMBL document CHEMBL2146441, “2,6-Disubstituted imidazo[2,1-b][1,3,4]thiadiazoles: search for anticancer agents” (2012).
# Experiments:
# Type in all cases: functional
# T47D [1] = assay: Cytotoxicity against human T47D cells assessed as cell growth at 10^-8 M after 48 hrs by SRB assay; settings: read-out: Activity
# MDA-MB-231 = assay: Cytotoxicity against human MDA-MB-231 cells assessed as cell growth at 10^-4 M after 48 hrs by SRB assay; settings: MDA-MB-231, 48 h, read-out: Activity
# HOP-62 = assay: Cytotoxicity against human HOP62 cells assessed as cell growth at 10^-5 M after 48 hrs by SRB assay; settings: HOP-62, 48 h, read-out: Activity
# How it was run: (§1)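 NCI-60 five-dose screen. Cells were grown in RPMI 1640 with 5% FBS and seeded at 5000–40,000 cells/well according to doubling time. They were pre-incubated 24 h at 37 °C in 5% CO₂, and time-zero (Tz) plates were TCA-fixed at drug addition. Five 10-fold dilutions of DMSO stock were applied for 48 h. Read-out was SRB staining, 515 nm absorbance, with percent growth calculated versus Tz and untreated control.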
# SN12C [2] = assay: Growth inhibition of human SN12C cells after 48 hrs by SRB assay; settings: for CC50: read-out: LC50 (the source's name)
# How it was run: (§2)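 Adherent NCI-60 lines grown in RPMI 1640 with 5% FBS, seeded at 5000–40,000 cells/well, and preincubated 24 h at 37 °C, 5% CO2. Compound, stocked in DMSO, given either once at 10^-5 M or at five 10-fold dilutions for 48 h. Cells fixed with cold TCA (final 10%), stained with 0.4% SRB, and read at 515 nm. GI50 taken as 50% reduction in net protein increase versus time-zero and control plates.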
# UACC-257 = assay: Cytotoxicity against human UACC257 cells assessed as cell growth at 10^-5 M after 48 hrs by SRB assay; settings: UACC-257, 48 h, read-out: Activity
# ACHN = assay: Cytotoxicity against human ACHN cells assessed as cell growth at 10^-4 M after 48 hrs by SRB assay; settings: read-out: Activity
# How it was run: (§3)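 NCI-60 screen: lines kept in RPMI 1640 with 5% FBS, seeded at 5000–40,000 cells/well by doubling time, preincubated 24 h at 37 °C in 5% CO2. Time-zero plates TCA-fixed at drug addition. DMSO stocks diluted in medium, 48 h exposure. Fixation in cold TCA (final 10% adherent, 16% suspension), 0.4% SRB stain, solubilised in 10 mM Tris base, A515. Percent growth computed against control and time-zero.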
# RXF 393 = assay: Cytotoxicity against human RXF393 cells assessed as cell growth at 10^-7 M after 48 hrs by SRB assay; settings: RXF 393, 48 h, read-out: Activity
# SK-OV-3 [3] = assay: Cytotoxicity against human SKOV3 cells assessed as cell growth at 10^-8 M after 48 hrs by SRB assay; settings: SK-OV-3, 48 h, read-out: Activity
# BT-549 [4] = assay: Cytotoxicity against human BT549 cells assessed as cell growth at 10^-4 M after 48 hrs by SRB assay; settings: BT-549, 48 h, read-out: Activity; how it was run: as §3
# SK-MEL-2 = assay: Cytotoxicity against human SK-MEL-2 cells assessed as cell growth at 10^-8 M after 48 hrs by SRB assay; settings: SK-MEL-2, 48 h, read-out: Activity
# SNB-75 = assay: Cytotoxicity against human SNB75 cells assessed as cell growth at 10^-7 M after 48 hrs by SRB assay; settings: SNB-75, 48 h, read-out: Activity
# SK-OV-3 [5] = assay: Cytotoxicity against human SKOV3 cells assessed as cell growth at 10^-6 M after 48 hrs by SRB assay; settings: SK-OV-3, 48 h, read-out: Activity
# [6] = Growth inhibition of human Hs 578T cells after 48 hrs by SRB assay; how it was run: as §2
# SF-539 = assay: Cytotoxicity against human SF539 cells assessed as cell growth at 10^-6 M after 48 hrs by SRB assay; settings: SF-539, 48 h, read-out: Activity
# BT-549 [7] = assay: Cytotoxicity against human BT549 cells assessed as cell growth at 10^-7 M after 48 hrs by SRB assay; settings: BT-549, 48 h, read-out: Activity; how it was run: as §3
# NCI-H226 = assay: Cytotoxicity against human NCI-H226 cells assessed as cell growth at 10^-5 M after 48 hrs by SRB assay; settings: NCI-H226, 48 h, read-out: Activity
# PC-3 = assay: Cytotoxicity against human PC3 cells assessed as cell growth at 10^-6 M after 48 hrs by SRB assay; settings: PC-3, 48 h, read-out: Activity
# OVCAR-3 = assay: Cytotoxicity against human OVCAR3 cells assessed as cell growth at 10^-4 M after 48 hrs by SRB assay; settings: OVCAR-3, 48 h, read-out: Activity
# OVCAR-4 = assay: Cytotoxicity against human OVCAR4 cells assessed as cell growth at 10^-8 M after 48 hrs by SRB assay; settings: OVCAR-4, 48 h, read-out: Activity
# IGROV-1 = assay: Growth inhibition of human IGROV1 cells after 48 hrs by SRB assay; settings: IGROV-1, 48 h; for CC50: read-out: LC50 (the source's name); how it was run: as §2
# DU-145 = assay: Cytotoxicity against human DU145 cells assessed as cell growth at 10^-4 M after 48 hrs by SRB assay; settings: DU-145, 48 h, read-out: Activity; how it was run: as §3
# SN12C [8] = assay: Cytotoxicity against human SN12C cells assessed as cell growth at 10^-5 M after 48 hrs by SRB assay; settings: read-out: Activity
# T47D [9] = assay: Growth inhibition of human T47D cells after 48 hrs by SRB assay; settings: for CC50: read-out: LC50 (the source's name); how it was run: as §2
# HOP-92 = assay: Cytotoxicity against human HOP92 cells assessed as cell growth at 10^-7 M after 48 hrs by SRB assay; settings: HOP-92, 48 h, read-out: Activity; how it was run: as §1
# M14 = assay: Cytotoxicity against human M14 cells assessed as cell growth at 10^-5 M after 48 hrs by SRB assay; settings: M14, 48 h, read-out: Activity
# SK-MEL-28 = assay: Cytotoxicity against human SK-MEL-28 cells assessed as cell growth at 10^-4 M after 48 hrs by SRB assay; settings: SK-MEL-28, 48 h, read-out: Activity
# A498 = assay: Growth inhibition of human A498 cells after 48 hrs by SRB assay; settings: A498, 48 h
# How it was run: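 Same 48 h NCI-60 five-dose SRB protocol. Adherent lines were fixed with cold TCA at 10% final; suspension lines such as CCRF-CEM were fixed with 16% final TCA. Stain was 0.4% SRB in 1% acetic acid for 10 min, solubilized in 10 mM Tris base and read at 515 nm. GI50 came from log concentration–growth curves, solving [(Ti−Tz)/(C−Tz)]×100 = 50.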
# NCI-H460 = assay: Cytotoxicity against human NCI-H460 cells assessed as cell growth at 10^-8 M after 48 hrs by SRB assay; settings: NCI-H460, 48 h, read-out: Activity
Structure (SMILES),growth at 0.01 µM (T47D [1]) [%],growth at 100 µM (MDA-MB-231) [%],growth at 10 µM (HOP-62) [%],GI50 (SN12C [2]) [µM],TGI (SN12C [2]) [µM],CC50 (SN12C [2]) [µM],growth at 10 µM (UACC-257) [%],growth at 100 µM (ACHN) [%],growth at 0.1 µM (RXF 393) [%],growth at 0.01 µM (SK-OV-3 [3]) [%],growth at 100 µM (BT-549 [4]) [%],growth at 0.01 µM (SK-MEL-2) [%],growth at 0.1 µM (SNB-75) [%],growth at 1 µM (SK-OV-3 [5]) [%],GI50 [6] [nM],LC50 (concentration killing 50% of starting cells) [6] [µM],TGI [6] [µM],growth at 1 µM (SF-539) [%],growth at 0.1 µM (BT-549 [7]) [%],growth at 10 µM (NCI-H226) [%],other results
COc1ccc(-c2nn3cc(-c4ccc(O)cc4O)nc3s2)cc1,104,-19,-33,2.58,> 100,> 100,36,6,104,102,-15,93,68,85,1920,> 100,9.27,97,94,-11,growth at 1 µM (PC-3): 65%; growth at 100 µM (OVCAR-3): -14%; growth at 0.01 µM (OVCAR-4): 95%; GI50 (IGROV-1): 2230 nM; TGI (IGROV-1): 37.4 µM; CC50 (IGROV-1): > 100 µM; growth at 100 µM (DU-145): 2%; growth at 10 µM (SN12C [8]): 7%; GI50 (T47D [9]): 1630 nM; TGI (T47D [9]): 5.15 µM; CC50 (T47D [9]): > 100 µM; growth at 0.1 µM (HOP-92): 64%; growth at 10 µM (M14): 17%; growth at 100 µM (SK-MEL-28): -26%; GI50 (A498): 365 nM; LC50 (concentration giving 50% net cell kill) (A498): > 100 µM; TGI (A498): 2.56 µM; growth at 0.01 µM (NCI-H460): 101%
COc1ccc(-c2nn3cc(-c4cccc(N)c4)nc3s2)cc1,97,-35,15,4.18,> 100,> 100,63,-53,85,97,-25,93,74,87,2330,> 100,23.3,91,98,16,growth at 1 µM (PC-3): 53%; growth at 100 µM (OVCAR-3): -74%; growth at 0.01 µM (OVCAR-4): 92%; GI50 (IGROV-1): 2650 nM; TGI (IGROV-1): 34.4 µM; CC50 (IGROV-1): > 100 µM; growth at 100 µM (DU-145): -41%; growth at 10 µM (SN12C [8]): 36%; GI50 (T47D [9]): 1370 nM; TGI (T47D [9]): 21.2 µM; CC50 (T47D [9]): > 100 µM; growth at 0.1 µM (HOP-92): 53%; growth at 10 µM (M14): 34%; growth at 100 µM (SK-MEL-28): -39%; GI50 (A498): 1110 nM; LC50 (concentration giving 50% net cell kill) (A498): 45.2 µM; TGI (A498): 5.73 µM; growth at 0.01 µM (NCI-H460): 100%
